ChEMBL document CHEMBL4382237, “Design, Synthesis, and Biological Evaluation of 2-Nitroimidazopyrazin-one/-es with Antitubercular and Antiparasitic Activity” (J Med Chem, 2018)
Values after ≈ are worked out from the molar mass of the structure shown.

Key:
Giardia intestinalis = experiment: Antiparasitic activity against Giardia lamblia WB trophozoites after 24 to 48 hrs by CellTiter-Glo luminescent cell viability assay; details: Giardia duodenalis
Entamoeba histolytica = experiment: Antiparasitic activity against Entamoeba histolytica HM-1:IMSS trophozoites after 24 to 48 hrs by CellTiter-Glo luminescent cell viability assay; type: functional, organism-based
Procedure, shortened: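 Axenic trophozoites were kept in TYI-S-33 with penicillin (100 U/mL) and streptomycin (100 µg/mL) and harvested in log phase. 5000 parasites per well were exposed to a final 8-point two-fold series of 0.39–50 µM, from 10 mM DMSO stocks. Plates were incubated 24–48 h at 37 °C under anaerobic conditions. ATP luminescence viability was read in triplicate. Percent inhibition is given at the highest concentration tested.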

[1] = tested on: Mycobacterium tuberculosis; experiment: Antibacterial activity against Mycobacterium tuberculosis H37Rv after 5 days under normoxic condition by resazurin dye-based fluorescence assay; type: functional, organism-based
Procedure, shortened: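 H37Rv grown in 7H9/ADC/glycerol/Tyloxapol to mid-exponential phase, diluted to OD600 0.001 (~2 x 10^4 CFU/mL) in 7H9S with serially diluted compound. Incubated 5 days at 37 °C, then resazurin and Tween-80 added. Fluorescence (ex 530/em 590 nm) read after 24 h, normalised to no-drug and no-bacteria wells.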

[2] = tested on: Mycobacterium tuberculosis; experiment: Antibacterial activity against non-replicating Mycobacterium tuberculosis H37Rv after 5 days under hypoxic condition by resazurin dye-based fluorescence assay; type: functional; details: 120 h
Procedure, shortened: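 Same H37Rv inoculum (OD600 0.001, ~2 x 10^4 CFU/mL) in 7H9S with serially diluted compound. Plates held 5 days at 0.1% oxygen, then resazurin plus Tween-80 added.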

[3] = tested on: Trypanosoma brucei brucei; experiment: Antiparasitic activity against bloodstream form of Trypanosoma brucei brucei strain 427 after 48 hrs by resazurin dye-based assay; type: functional, organism-based; details: strain 427, 48 h
Staphylococcus aureus = experiment: Antibacterial activity against methicillin-resistant Staphylococcus aureus ATCC […] by broth microdilution assay; type: functional
Escherichia coli = experiment: Antibacterial activity against Escherichia coli ATCC 25922 by broth microdilution assay; type: functional
Procedure, shortened: (§1)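 Broth microdilution run essentially per an earlier report. MIC taken as the lowest concentration with no visible growth. Replicates typically agreed within one 2-fold dilution. The median MIC is reported, with a range where the median fell between two tested concentrations.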

Klebsiella pneumoniae = experiment: Antibacterial activity against Klebsiella pneumoniae 700603 by broth microdilution assay; type: functional; procedure, shortened: as §1
Acinetobacter baumannii = experiment: Antibacterial activity against Acinetobacter baumannii ATCC 19606 by broth microdilution assay; type: functional; details: ATCC 19606 = CIP 70.34 = JCM 6841; procedure, shortened: as §1
Pseudomonas aeruginosa = experiment: Antibacterial activity against Pseudomonas aeruginosa ATCC 27853 by broth microdilution assay; type: functional; procedure, shortened: as §1
Candida albicans = experiment: Antifungal activity against Candida albicans ATCC 90028 by broth microdilution assay; type: functional; procedure, shortened: as §1
Cryptococcus neoformans = experiment: Antifungal activity against Cryptococcus neoformans H99 ATCC […] broth microdilution assay; type: functional; details: var. grubii H99 ATCC 208821; procedure, shortened: as §1
Clostridioides difficile = experiment: Antibacterial activity against Clostridium difficile 630 ATCC BAA-1382 by broth microdilution assay; type: functional; procedure, shortened: as §1
HEK293 = experiment: Cytotoxicity against HEK293 cells after 24 hrs by resazurin dye-based fluorescence assay; type: cell-based; details: human, hek293, 24 h
Procedure, shortened: (§2)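 HEK293 (3000/well) and HepG2 (5000/well) were grown 24 h in DMEM with 10% FBS at 37 °C, 5% CO2. Cells were then exposed 24 h to a dilution series up to 100 µM (0.5% DMSO). 5 µM resazurin was added for 2 h, read at ex 560/em 590. 1% Triton X-100 served as lysis control. CC50 was derived from the curves.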

HepG2 = experiment: Cytotoxicity against human HepG2 cells after 24 hrs by resazurin dye-based fluorescence assay; type: cell-based; details: hepg2, 24 h; procedure, shortened: as §2

| Compound | IC50 (Giardia intestinalis) [µM] | IC50 (Giardia intestinalis; read-out: pIC50 (converted)) [µM] | IC50 (Entamoeba histolytica; read-out: IC50) [µM] | IC50 (Entamoeba histolytica; read-out: pIC50 (converted)) [µM] | MIC [1] [µg/mL] | MIC [2] [µg/mL] | IC50 ([3]; read-out: IC50) [µM] | IC50 ([3]; read-out: pIC50 (converted)) [µM] | MIC (Staphylococcus aureus) [µg/mL] | MIC (Escherichia coli) [µg/mL] | MIC (Klebsiella pneumoniae) [µg/mL] | MIC (Acinetobacter baumannii) [µg/mL] | MIC (Pseudomonas aeruginosa) [µg/mL] | MIC (Candida albicans) [µg/mL] | MIC (Cryptococcus neoformans) [µg/mL] | MIC (Clostridioides difficile) [µg/mL] | CC50 (HEK293) [µM] | CC50 (HepG2) [µM] |
| --- | --- | --- | --- | --- | --- | --- | --- | --- | --- | --- | --- | --- | --- | --- | --- | --- | --- | --- |
| Cc1cn2cc([N+](=O)[O-])nc2c(=O)n1Cc1cccc(OC(F)(F)F)c1 | 2.8 | 2.51 | 16 | 15.8 | >32 | > 32 | 1.1 | 1.26 | – | – | – | – | – | – | – | – | – | – |
| CC(=O)OCCn1ccn2cc([N+](=O)[O-])nc2c1=O | – | – | – | – | – | – | – | – | > 32 | > 32 | > 32 | > 32 | > 32 | > 32 | > 32 | – | – | – |
| Cc1nc(OCc2cccc(OC(F)(F)F)c2)c2nc([N+](=O)[O-])cn2c1C | 3.9 | 3.98 | 27 | 25.1 | >32 | > 32 | 1.4 | 1.26 | – | – | – | – | – | – | – | – | – | – |
| Cc1ccc(CNC(=O)c2nc([N+](=O)[O-])c[nH]2)cc1 | 0.2 to 0.5 | – | 2.2 to 4.5 | – | – | > 32 | – | – | – | – | – | – | – | – | – | 4 to 16 (≈ 15.4 to 61.5 µM) | – | – |
| O=c1c2nc([N+](=O)[O-])cn2ccn1CCO | > 50 | > 50.1 | – | – | – | – | – | – | > 32 | > 32 | > 32 | > 32 | > 32 | > 32 | > 32 | – | – | – |
| Cc1[nH]c(=O)c2nc([N+](=O)[O-])cn2c1C | 50 | 50.1 | > 50 | > 50.1 | >32 | > 32 | 2.6 | 2.51 | – | – | – | – | – | – | – | – | – | – |
| O=c1c2nc([N+](=O)[O-])cn2cc(-c2ccccc2)n1CCO | 38 | 39.8 | > 50 | > 50.1 | – | > 32 | – | – | – | – | – | – | – | – | – | – | > 75 | > 75 |
| O=c1c2nc([N+](=O)[O-])cn2ccn1CCN1CCOCC1 | – | – | – | – | >32 | > 32 | – | – | > 32 | > 32 | > 32 | > 32 | > 32 | > 32 | > 32 | – | > 100 | > 100 |
| O=C(NCc1ccc(F)cc1)c1ncc([N+](=O)[O-])[nH]1 | 0.2 to 0.5 | – | 2.2 to 4.5 | – | – | > 32 | – | – | – | – | – | – | – | – | – | 4 to 16 (≈ 15.1 to 60.6 µM) | – | – |
| Cc1ccc(Cn2c(C)cn3cc([N+](=O)[O-])nc3c2=O)cc1 | 4.4 | 3.98 | 10 | 10 | >32 | > 32 | 0.56 | 0.501 | – | – | – | – | – | – | – | – | – | – |
| NC(=O)c1nc([N+](=O)[O-])cn1Cc1cccc(OC(F)(F)F)c1 | 4.1 to 50 | – | > 25 | – | – | > 32 | – | – | – | – | – | – | – | – | – | > 64 | – | – |
| Cc1ccc(Cn2cc([N+](=O)[O-])nc2C(N)=O)cc1 | 4.1 to 50 | – | > 25 | – | – | > 32 | – | – | – | – | – | – | – | – | – | > 64 | – | – |
| O=c1c2nc([N+](=O)[O-])cn2ccn1C1CCCCC1 | 5.2 | 5.01 | – | – | >32 | > 32 | 1.4 | 1.26 | > 32 | > 32 | > 32 | > 32 | > 32 | > 32 | > 32 | – | – | – |
| Cc1c(C)n2cc([N+](=O)[O-])nc2c(=O)n1Cc1ccccc1OC(F)(F)F | 5.3 | 5.01 | 18 | 20 | >32 | > 32 | 0.78 | 0.794 | – | – | – | – | – | – | – | – | – | – |
| Cc1cn2cc([N+](=O)[O-])nc2c(=O)[nH]1 | 50 | 50.1 | > 50 | > 50.1 | >32 | > 32 | 3.6 | 3.98 | – | – | – | – | – | – | – | – | – | – |
| O=c1c2nc([N+](=O)[O-])cn2ccn1Cc1ccccc1 | – | – | – | – | – | – | – | – | – | – | – | – | – | – | – | > 64 | – | – |
| O=C(NCc1ccccc1)c1nc([N+](=O)[O-])c[nH]1 | 0.2 to 0.5 | – | 2.2 to 4.5 | – | – | > 32 | – | – | – | – | – | – | – | – | – | 4 to 16 (≈ 16.2 to […] µM) | – | – |
